According to ChEMBL document CHEMBL1125321, “Synthesis and biological activity of 13-epi-avermectins: potent anthelmintic agents with an increased margin of safety” (J Med Chem, 1992):

Experiments:
Cooperia [1] = experiment: Compound is evaluated in vivo for anthelmintic activity against Cooperia species (C. species) parasite in sheep; activity at 0.1 mg/kg; format: functional
In short: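 Sheep with patent nematode infections, randomly assigned to treatment or control; one sheep per compound, two vehicle-only controls. Single oral dose of 0.1 mg/kg. Necropsy 7 days after dosing to count residual worm burdens. Efficacy is % reduction from control, scored 0 = <50%, 1 = 51–75%, 2 = 76–95%, 3 = >95%.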

Haemonchus contortus = experiment: Compound is evaluated in vivo for anthelmintic activity against Haemonchus contortus (H.c) parasite in sheep; activity at 0.1 mg/kg; format: functional
In short: (§1)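 Sheep with patent infections randomly assigned; one sheep per compound, two vehicle-only controls. Single oral dose 0.1 mg/kg. Necropsy 7 days post-dose, residual worm burdens counted. Efficacy as % reduction from control, scored 0 = <50%, 1 = 51-75%, 2 = 76-95%, 3 = >95%.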

[2] = tested on: Teladorsagia circumcincta; experiment: Compound is evaluated in vivo for anthelmintic activity against Ostertagia circumcincta (Os. c) parasite in sheep; activity at 0.1 mg/kg; format: functional; in short: as §1
[3] = tested on: Oesophagostomum columbianum; experiment: Compound is evaluated in vivo for anthelmintic activity against Oesophagostomum columbianum (Oe. c) parasite in sheep; activity at 0.1 mg/kg; format: functional; in short: as §1
Trichostrongylus axei = experiment: Compound is evaluated in vivo for anthelmintic activity against Trichostrongylus axei (T.a) parasite in sheep; activity at 0.1 mg/kg; format: functional; in short: as §1
[4] = tested on: Trichostrongylus colubriformis; experiment: Compound is evaluated in vivo for anthelmintic activity against Trichostrongylus colubriformis (T.c) parasite in sheep; activity at 0.1 mg/kg; format: functional; in short: as §1
[5] = Compound is evaluated for acute toxicity in mice; format: organism-based; settings: mouse, in vivo
In short: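 Male CD-1 mice, groups of five per dose randomly allocated; several doses given orally in vehicle by calibrated syringe with blunt-tipped needle. Deaths counted 7 days after dosing; estimated LD50 derived by the method of dose-pair responses.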

Artemia salina = experiment: Compound is evaluated in vitro for brine shrimp (Artemia salina) activity.; format: functional
Cooperia [6] = experiment: Compound is evaluated in vivo for anthelmintic activity against Cooperia species (C. species) parasite in sheep; activity at 0.1 mg/kg; value ranges from 76-95%; format: functional; in short: as §1

SMILES | Activity (Cooperia [1]) | Activity (Haemonchus contortus) | Activity [2] | Activity [3] | Activity (Trichostrongylus axei) | Activity [4] | LD50 [5] | IC100 (Artemia salina) | Activity (Cooperia [6])
CCC(C)C1O[C@]2(C=C[C@@H]1C)C[C@@H]1CC(C/C=C(\C)[C@@H](OC3C[C@H](OC)[C@@H](OC4C[C@H](OC)[C@@H](O)[C@H](C)O4)[C@H](C)O3)[C@@H](C)/C=C/C=C3\COC4[C@H](O)C(C)=CC(C(=O)O1)[C@]34O)O2 (some centres undefined) [AVERMECTIN B1A] | >95% | >95% | >95% | >95% | >95% | >95% |  |  | 
COC1CC(OC2C(C)OC(O[C@@H]3/C(C)=C/C[C@@H]4C[C@@H](C[C@]5(CC(O)[C@H](C)[C@@H](C(C)C)O5)O4)OC(=O)[C@@H]4C=C(C)[C@@H](O)[C@H]5OC/C(=C\C=C\[C@@H]3C)[C@]54O)CC2OC)OC(C)C1O (some centres undefined) [AVERMECTIN B2] | >95% | >95% | >95% | >95% | >95% | >95% | 50 mg/kg | 220 ng/mL | 
CC[C@H](C)[C@H]1O[C@]2(C=C[C@@H]1C)C[C@@H]1C[C@@H](C/C=C(\C)[C@@H](O[C@H]3C[C@H](OC)[C@@H](O[C@H]4C[C@H](OC)[C@@H](O)[C@H](C)O4)[C@H](C)O3)[C@@H](C)/C=C/C=C3\CO[C@@H]4[C@H](O)C(C)=C[C@@H](C(=O)O1)[C@]34O)O2 [ABAMECTIN COMPONENT B1A] |  |  |  |  |  |  | 19 mg/kg | 356 ng/mL | 
CC[C@H](C)[C@H]1O[C@]2(C=C[C@@H]1C)C[C@@H]1C[C@@H](C/C=C(\C)[C@H](O[C@H]3C[C@H](OC)C(O[C@H]4C[C@H](OC)[C@@H](O)[C@H](C)O4)[C@H](C)O3)[C@@H](C)/C=C/C=C3\CO[C@@H]4[C@H](O)C(C)=C[C@@H](C(=O)O1)[C@]34O)O2 (some centres undefined) |  | >95% | >95% | >95% | >95% | >95% | 160 mg/kg | 870 ng/mL | 76%
CC[C@H](C)[C@H]1O[C@]2(C=C[C@@H]1C)C[C@@H]1C[C@@H](C/C=C(\C)[C@H](O[C@@H]3C[C@H](OC)C(O[C@H]4C[C@H](OC)[C@@H](O)[C@H](C)O4)[C@H](C)O3)[C@@H](C)/C=C/C=C3\CO[C@@H]4[C@H](O)C(C)=C[C@@H](C(=O)O1)[C@]34O)O2 (some centres undefined) |  |  |  |  |  |  |  | 10415 ng/mL | 
CC[C@H](C)[C@H]1O[C@@]2(C[C@@H]3C[C@@H](C/C=C(\C)[C@H](O[C@H]4C[C@H](OC)C(O[C@H]5C[C@H](OC)[C@@H](O)[C@H](C)O5)[C@H](C)O4)[C@@H](C)/C=C/C=C4\CO[C@@H]5[C@H](O)C(C)=C[C@@H](C(=O)O3)[C@]45O)O2)C[C@H](O)[C@@H]1C (some centres undefined) | >95% | >95% | >95% | >95% | >95% | >95% | 540 mg/kg | 650 ng/mL | 
CC[C@H](C)[C@H]1O[C@@]2(C[C@@H]3C[C@@H](C/C=C(\C)[C@H](O[C@@H]4C[C@H](OC)C(O[C@H]5C[C@H](OC)[C@@H](O)[C@H](C)O5)[C@H](C)O4)[C@@H](C)/C=C/C=C4\CO[C@@H]5[C@H](O)C(C)=C[C@@H](C(=O)O3)[C@]45O)O2)C[C@H](O)[C@@H]1C (some centres undefined) |  |  |  |  |  |  |  | 20850 ng/mL | 
